Series [1] addresses 5'-AMP-activated protein kinase catalytic subunit alpha-2 (Rattus norvegicus) (UniProt Q09137). In words: Activation of AMPK in rat L6 cells assessed as increase of [3H]dGlc uptake at 25 uM after 5 hrs in presence of insulin. It is filed as cell-based. In a few lines: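 Myotubes in serum-free αMEM with 0.5% BSA and 23.0 mM D-glucose for 9 h. Compound 25 μM or DMSO (0.1% v/v) given for the last 5 h; insulin 100 nM for the last 20 min. [3H]dGlc uptake read as 5-min PBS pulse with 0.1 mmol/L dGlc; basal rate taken as 100%.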

Series [2] concerns L6. Put plainly: Increase of myc-tagged GLUT1 translocation in rat L6 cell plasma membrane at 25 uM after 30 mins to 5 hrs by colorimetric analysis. Format: functional, cell-based. In a few lines:
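L6 lines stably carrying GLUT4myc or GLUT1myc, treated 5 h with test agent or DMSO; insulin given for 30 min. Live myotubes incubated with rabbit anti-c-Myc (1:200), washed, fixed in 3% formaldehyde, then HRP anti-rabbit IgG (1:2000). Developed with OPD and read at 492 nm to give relative surface transporter abundance.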

The subject of series [3] is Mus musculus. In words: Antidiabetic activity in po dosed KKAy mouse assessed as reduction of blood glucose level. It is filed as functional, organism-based.
The target in another series is Cytochrome P450 2C9 (Homo sapiens, UniProt P11712). Put plainly: Inhibition of CYP2C9 (unknown origin) by luminescent based assay. Format: ADME.
Series [4] deals with Mus musculus. Put plainly: Antidiabetic activity in overnight fast KKAy mouse assessed as total body glucose clearance at 30 to 75 mg/kg, sc bid for 2 days. To be noted: dose mg/kg 30-75; route subcutaneous. It is filed as functional.
In series [5] the test system is Mus musculus. In words: Antidiabetic activity in KKAy mouse assessed as reduction of blood glucose level at 30 to 75 mg/kg, sc bid for 4 days measured on day 1 relative to control. Format: functional. To be noted: dose mg/kg 30-75; route subcutaneous. Also noted: scale not given: the % may be the effect or the level left. In a few lines: (§1)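 Hyperglycemic KKAy mice injected s.c. twice daily for 4 days with compound at 30 or 75 mg/kg suspended in sesame oil; controls received sesame oil (150 µl). Blood glucose measured at the indicated times, with day-zero levels taken as 100%. n=10 per group, mean ± SEM, compared with oil-treated group.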

Another series deals with T1, Cytochrome P450 1A2 (Homo sapiens, UniProt P05177).
T1 sequence (P05177 whole entry): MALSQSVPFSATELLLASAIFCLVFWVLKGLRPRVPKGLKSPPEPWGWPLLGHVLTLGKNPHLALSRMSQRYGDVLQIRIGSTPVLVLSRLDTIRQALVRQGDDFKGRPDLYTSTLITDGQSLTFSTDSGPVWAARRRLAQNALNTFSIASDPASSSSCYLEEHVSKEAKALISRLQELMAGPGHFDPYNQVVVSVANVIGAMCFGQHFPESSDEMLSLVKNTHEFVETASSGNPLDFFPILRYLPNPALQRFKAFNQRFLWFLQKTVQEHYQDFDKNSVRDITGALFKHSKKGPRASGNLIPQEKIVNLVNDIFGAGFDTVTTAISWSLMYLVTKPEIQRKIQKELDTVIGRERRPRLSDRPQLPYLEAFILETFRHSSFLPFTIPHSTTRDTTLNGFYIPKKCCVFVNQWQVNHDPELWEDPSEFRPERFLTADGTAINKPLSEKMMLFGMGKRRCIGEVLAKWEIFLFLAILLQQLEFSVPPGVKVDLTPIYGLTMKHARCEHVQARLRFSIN
In words: Inhibition of CYP1A2 (unknown origin) by luminescent based assay. It is filed as ADME.

Series [6] concerns L6. Put plainly: Increase of [3H]dGlc uptake in rat L6 cells after 5 hrs in presence of AMPK inhibitor compound C. Format: functional, cell-based. In a few lines: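 Differentiated L6 myotubes held 24 h in αMEM with 2% FCS and 23.0 mM D-glucose, then serum-free medium with 0.5% BSA for 4 h. Compound C (5 µM) added 5 h before the uptake assay, alongside 25 µM test agent. Cells rinsed in PBS, then given 0.1 mM dGlc with 1.3 µCi/mL [3H]dGlc in PBS pH 7.4 for 5 min at room temperature. Lysed in 0.1% SDS and counted by scintillation; n=6.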

In series [7] the test system is Mus musculus. In words: Antidiabetic activity in KKAy mouse assessed as reduction of blood glucose level at 30 to 75 mg/kg, sc bid for 4 days measured on day 2 relative to control. Format: functional. Also noted: scale not given: the % may be the effect or the level left. To be noted: dose mg/kg 30-75; route subcutaneous. The procedure, abridged: as §1
Series [8] addresses 5'-AMP-activated protein kinase catalytic subunit alpha-2 (Rattus norvegicus) (UniProt Q09137). Put plainly: Activation of AMPK in rat L6 cells assessed as increase of [3H]dGlc uptake at 25 uM up to 24 hrs. Format: cell-based. The procedure, abridged: (§2)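 Fully differentiated L6 myotubes preincubated 24 h in αMEM with 2% FCS and 23.0 mmol/L D-glucose, then 4 h serum-free with 0.5% BSA. Compound or DMSO vehicle given for the indicated times or concentrations. Uptake read after 5 min at room temperature in PBS pH 7.4 with 0.1 mmol/L dGlc and 1.3 μCi/mL [3H]dGlc, by scintillation of SDS lysates. Zero-time basal rate set as 100%; n=6.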

In series [9] the test system is L6. In words: Activation of AMPKalpha in rat L6 cells assessed as phosphorylation at Thr172 at 15 uM after 4 hrs by Western blot analysis relative to control. It is filed as cell-based. The procedure, abridged: (§3)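 L6 myotubes treated 4 h with increasing compound concentrations (5 to 150 μM) or DMSO. Whole-cell lysates immunoblotted for pThr172-AMPKα, AMPKα and α-tubulin; phosphorylation expressed relative to DMSO-treated control.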
Background: A western blot detects proteins with antibodies after separation by electrophoresis.

The subject of series [10] is Mus musculus. In words: Antidiabetic activity in KKAy mouse assessed as reduction of blood glucose level at 30 to 75 mg/kg, sc bid for 4 days. It is filed as functional, organism-based. The procedure, abridged:
as §1

The test system of series [11] is L6. In words: Activation of AMPKalpha in rat L6 cells assessed as phosphorylation at Thr172 at 100 uM after 1 hr by Western blot analysis. It is filed as cell-based. The procedure, abridged: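 L6 myotubes exposed for the indicated times to test compound (100 μM in the first series; 50–150 μM in the second) or 4 mM AICAR. Whole-cell lysates immunoblotted for pThr172-AMPKα, AMPKα and α-tubulin; band densities from three independent experiments vs respective controls.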

The subject of series [12] is L6. Put plainly: Activation of AMPKalpha in rat L6 cells assessed as phosphorylation at Thr172 at 100 uM after 4 hrs by Western blot analysis relative to control. It is filed as cell-based. In a few lines:
as §3

The next series concerns the target Cytochrome P450 2D6 (Homo sapiens, UniProt P10635). In words: Inhibition of CYP2D6 (unknown origin) by luminescent based assay. It is filed as ADME.
In series [13] the test system is L6. Put plainly: Activation of AMPKalpha in rat L6 cells assessed as phosphorylation at Thr172 after 4 hrs by Western blot analysis. Format: cell-based.
The test system of series [14] is L6. In words: Activation of AMPKalpha in rat L6 cells assessed as phosphorylation at Thr172 at 25 uM after 4 hrs by Western blot analysis relative to control. It is filed as cell-based. The procedure, abridged: as §3
Series [15] has as its target 5'-AMP-activated protein kinase catalytic subunit alpha-2 (Rattus norvegicus) (UniProt Q09137). In words: Activation of AMPK in rat L6 cells assessed as increase of [3H]dGlc uptake after 5 hrs. Format: cell-based. In a few lines: as §2
In series [16] the test system is L6. In words: Cytotoxicity against rat L6 cells assessed as cell viability at 25 to 200 uM after 24 hrs by MTT assay. To be noted: l6, 24 h. Format: cell-based. Background: Tetrazolium assays rely on reduction of a dye to a coloured formazan, in cell work by metabolically active cells.

Activity calls are given as the source filed them. The rule behind the calls is not given here.

5'-AMP-activated protein kinase catalytic subunit alpha-2 (Rattus norvegicus), sequence (Q09137 whole entry): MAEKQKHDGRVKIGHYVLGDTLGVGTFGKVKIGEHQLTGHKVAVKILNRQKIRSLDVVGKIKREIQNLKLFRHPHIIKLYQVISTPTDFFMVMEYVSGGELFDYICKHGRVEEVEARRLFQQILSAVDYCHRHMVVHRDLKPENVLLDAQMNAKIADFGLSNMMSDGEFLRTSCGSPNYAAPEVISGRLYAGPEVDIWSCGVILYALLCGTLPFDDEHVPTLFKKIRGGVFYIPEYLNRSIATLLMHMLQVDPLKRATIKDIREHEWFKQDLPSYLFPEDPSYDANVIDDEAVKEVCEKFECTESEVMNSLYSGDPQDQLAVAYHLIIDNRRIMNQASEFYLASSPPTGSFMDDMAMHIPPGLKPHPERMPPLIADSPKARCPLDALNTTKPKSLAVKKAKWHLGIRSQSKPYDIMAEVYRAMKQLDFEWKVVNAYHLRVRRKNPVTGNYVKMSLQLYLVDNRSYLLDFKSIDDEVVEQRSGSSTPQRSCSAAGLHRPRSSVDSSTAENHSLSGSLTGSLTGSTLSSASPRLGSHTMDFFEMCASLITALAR
Cytochrome P450 2D6, sequence (P10635 whole entry): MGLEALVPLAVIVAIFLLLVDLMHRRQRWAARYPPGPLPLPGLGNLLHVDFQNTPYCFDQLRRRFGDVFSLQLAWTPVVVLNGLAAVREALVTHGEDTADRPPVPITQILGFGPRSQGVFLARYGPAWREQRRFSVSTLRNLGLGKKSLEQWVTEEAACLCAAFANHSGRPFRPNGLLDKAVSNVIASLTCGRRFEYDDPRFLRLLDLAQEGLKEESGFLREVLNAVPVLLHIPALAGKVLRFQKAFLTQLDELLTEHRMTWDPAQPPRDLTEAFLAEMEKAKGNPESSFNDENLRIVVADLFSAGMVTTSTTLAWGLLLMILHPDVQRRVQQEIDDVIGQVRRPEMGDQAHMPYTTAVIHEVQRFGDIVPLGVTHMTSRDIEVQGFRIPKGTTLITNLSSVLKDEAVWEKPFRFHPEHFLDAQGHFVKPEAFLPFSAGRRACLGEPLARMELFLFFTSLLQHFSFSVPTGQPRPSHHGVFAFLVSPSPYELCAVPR
Cytochrome P450 2C9, sequence (P11712 whole entry): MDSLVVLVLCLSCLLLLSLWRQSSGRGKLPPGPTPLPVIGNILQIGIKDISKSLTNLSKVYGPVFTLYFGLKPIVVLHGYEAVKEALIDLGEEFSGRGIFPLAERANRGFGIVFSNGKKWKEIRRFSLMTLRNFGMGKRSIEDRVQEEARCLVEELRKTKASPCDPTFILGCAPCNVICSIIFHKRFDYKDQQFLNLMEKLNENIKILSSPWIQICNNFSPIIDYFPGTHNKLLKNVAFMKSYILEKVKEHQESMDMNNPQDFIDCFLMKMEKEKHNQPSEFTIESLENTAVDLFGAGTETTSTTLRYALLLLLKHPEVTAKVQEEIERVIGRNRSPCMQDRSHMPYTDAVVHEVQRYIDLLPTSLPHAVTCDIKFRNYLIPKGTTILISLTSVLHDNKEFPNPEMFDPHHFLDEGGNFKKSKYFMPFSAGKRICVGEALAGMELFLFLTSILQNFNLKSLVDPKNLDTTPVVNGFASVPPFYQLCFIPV

As for `CCOc1ccc2nc(SCc3nc4ccccc4s3)sc2c1`, the result (in [1]; in series [8]; in the series with Mus musculus [10]; in the series with L6 [11]) was Active. Besides, the result with L6 [2], with Mus musculus [3] and in the series on L6 [6] was inactive. Further, the figures for the “inhibition (INH)” value against Cytochrome P450 2C9, against Cytochrome P450 1A2 and against Cytochrome P450 2D6 were “Not Active”, “Not Active” and 64.4%, respectively. The Activity was 40% with Mus musculus [4]; 30% with Mus musculus [5]; 45% in the series with Mus musculus [7]; “Dose-dependent effect” in the series on L6 [13]; “Dose-dependent effect” in series [15]; “Non-toxic” with L6 [16]. For the same molecule, the fold change (FC) in the series with L6 [9] worked out at 5.5; in the series with L6 [12], 5.2; in the series with L6 [14], 6.8.

The values above are taken from ChEMBL document CHEMBL2396611, “Synthesis and mechanism of hypoglycemic activity of benzothiazole derivatives” (J Med Chem, 2013).
